Active and inactive are the calls of the source. The rule behind the calls is not given here.
What was measured:
[1] = molecular target: T1, GABA-A receptor; anion channel (Rattus norvegicus) (UniProt O09028+P15431+P18506+P18508+P19969+P20236+P23574+P23576+P28471+P28473+P30191+P62813+P63079+P63138+Q91ZM7+Q9ES14); experiment: (§1) Percent response with 1 uM GABA relative to current produced by 1 uM GABA alone in rat hippocampal cells; type: functional, cell-based; conditions: Hippocampus
Outline: (§2)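 Whole-cell patch clamp on rat hippocampal cells. Current with 1 μM GABA plus 1 μM compound is expressed as percent of the current from 1 μM GABA alone.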

[2] = molecular target: T1, GABA-A receptor; anion channel (Rattus norvegicus); experiment: Percent response without GABA relative to current produced by 1 uM GABA alone in rat hippocampal cells (gated current); type: functional, cell-based; conditions: Hippocampus
Outline: (§3)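 Whole-cell patch clamp on rat hippocampal cells. Current gated by 10 μM compound without GABA is expressed as percent of the current evoked by 1 μM GABA on the same cell.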

[3] = molecular target: GABA-A receptor; anion channel; experiment: Inhibition of GABA-A receptor by displacement of 35[S]-TBPS; type: protein-complex assay, Rattus norvegicus
Outline: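 [35S]-TBPS displacement on rat brain membranes, with compounds dissolved in DMSO at a final assay concentration of 0.25%. IC50 was obtained by logistic analysis.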

[4] = molecular target: T1, GABA-A receptor; anion channel (Rattus norvegicus); experiment: Maximal binding constant (Bmax) determined in Scatchard analysis of 35[S]-TBPS binding.; type: protein-complex assay
Outline: (§4)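 Scatchard analysis of [35S]-TBPS binding to rat brain membranes, with compounds dissolved in DMSO at a final assay concentration of 0.25%. Run in triplicate with triplicate determinations per point. Kd and Bmax were taken from linear regression of Scatchard-transformed data. TBPS alone vs TBPS plus test compound was compared by Student's t test.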

[5] = molecular target: Gamma-aminobutyric acid receptor subunit gamma-1 (Rattus norvegicus) (UniProt P23574); experiment: as §1; type: functional, cell-based; conditions: Hippocampus; outline: as §2
Sequence of Gamma-aminobutyric acid receptor subunit gamma-1 (Rattus norvegicus) (P23574 whole entry): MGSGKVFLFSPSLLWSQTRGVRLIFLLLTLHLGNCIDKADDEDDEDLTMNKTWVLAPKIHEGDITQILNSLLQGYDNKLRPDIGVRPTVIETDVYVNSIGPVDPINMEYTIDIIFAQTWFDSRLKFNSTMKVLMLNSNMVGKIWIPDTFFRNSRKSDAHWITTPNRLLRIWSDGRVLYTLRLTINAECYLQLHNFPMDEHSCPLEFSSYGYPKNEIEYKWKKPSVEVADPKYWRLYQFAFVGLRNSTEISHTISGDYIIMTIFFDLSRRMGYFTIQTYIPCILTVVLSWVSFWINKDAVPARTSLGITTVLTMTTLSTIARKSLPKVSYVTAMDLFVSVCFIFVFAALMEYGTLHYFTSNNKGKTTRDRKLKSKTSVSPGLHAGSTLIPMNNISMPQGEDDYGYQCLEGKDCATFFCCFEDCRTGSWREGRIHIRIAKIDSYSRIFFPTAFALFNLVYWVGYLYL

[6] = molecular target: Gamma-aminobutyric acid receptor subunit gamma-1 (Rattus norvegicus) (UniProt P23574); experiment: Percent response without GABA relative to current produced by 1 uM GABA alone in rat hippocampal cells (No response); type: functional, cell-based; conditions: Hippocampus; outline: as §3
[7] = molecular target: GABA-A receptor; anion channel; experiment: Dissociation constant (Kd) determined in Scatchard analysis of 35[S]-TBPS binding.; type: protein-complex assay, Rattus norvegicus; outline: as §4

Compound	Response [1] [%]	Activity [2]	IC50 [3] [µM]	Bmax (pM (mg of protein)-1) [4]	Response [5] [%]	Activity [6]	Kd [7] [µM]
CC(=O)C[C@@]1(C)CCC2C(CC[C@H]3C[C@H](O)CC[C@]23C)C1 (some centres not stated)	113	1	3.98	1.15	–	–	–
C[C@]12CCC3C[C@H](CCO)CCC3C1CCC2=O (some centres not stated)	127	–	44.1	–	–	–	–
CC(=O)[C@H]1CCC2C3CC[C@@H](CCO)CC3CC[C@@]21C (some centres not stated)	489	–	5.82	1.04	–	–	–
C[C@]1(CC#N)CCC2C(CC[C@H]3C[C@H](O)CC[C@]23C)C1 (some centres not stated)	106	8	3.27	–	–	–	–
CC(=O)[C@@]1(C)CCC2C(CC[C@H]3C[C@H](O)CC[C@]23C)C1 (some centres not stated)	108	–	7.06	–	–	–	–
C[C@]12CCC3C[C@H](CCO)CCC3C1CC[C@@H]2C#N (some centres not stated)	–	–	4.5	–	346	inactive	–
CC(=O)C1CC[C@H]2[C@@H]3CC[C@H]4C[C@H](O)CC[C@]4(C)[C@H]3CC[C@]12C (some centres not stated)	195	30	0.18	1.22	–	–	< 0.08
